# TbHK1 inh: Trypanosoma brucei hexokinase 1 inhibitors, primary screen, biochemical, G6PDH-coupled NADH absorbance, MLSCN library; inhibition, % at 10 µM; 220,000 tested, 0.11% active; recombinant TbHK1, G6PDH-coupled NADH A340;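 active = inhibition of 50% or more in the single-dose primary screen; inactive = inhibition below 50%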
# EP2 mod: EP2 receptor modulators, cAMP readout, primary screen, cell-based, HTRF cAMP, PGE2 stimulation; EP2-expressing cells, cAMP HTRF FRET, PGE2 co-stimulation; AID 940, 2007; 260,000 tested, 0.83% active; induction, % at 25 µM;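 active = compounds whose cAMP rise, as percent of the full-agonist control response, exceeds 60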;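 note: rat C6 glioma line stably carrying human EP2 under a CMV promoter; the protocol text gives 20 µM as final concentration; 100% = response of wells given 1 µM PGE2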
# Target sequence (P43116 whole entry, looked up): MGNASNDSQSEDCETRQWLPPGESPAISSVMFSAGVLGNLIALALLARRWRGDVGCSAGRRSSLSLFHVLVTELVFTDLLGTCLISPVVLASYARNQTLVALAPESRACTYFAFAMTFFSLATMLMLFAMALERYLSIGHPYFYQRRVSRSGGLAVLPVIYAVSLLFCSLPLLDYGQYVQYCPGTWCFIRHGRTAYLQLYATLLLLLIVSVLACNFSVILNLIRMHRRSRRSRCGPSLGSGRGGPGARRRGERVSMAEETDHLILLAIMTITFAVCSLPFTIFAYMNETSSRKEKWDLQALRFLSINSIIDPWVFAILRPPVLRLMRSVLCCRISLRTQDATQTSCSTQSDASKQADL
# PGE2 EP2 inh: human EP2 receptor antagonists, primary screen, TR-FRET cAMP, C6 glioma cells; C6 glioma cells expressing human EP2; cells stimulated with saturating PGE2; inhibition, % at 25 µM; 260,000 tested, 0.52% active;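 active = percent inhibition above 40 after rounding to a whole number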;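 note: rat C6 glioma host cells with rolipram phosphodiesterase inhibitor present; the protocol text gives 20 µM as final concentration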
# bCat nuc transl: modulators of beta-catenin nuclear translocation, primary screen, imaging, HeLa cells, immunofluorescence, high-content; nuclear translocation activity, % at 5 µM; 190,000 tested, 0.3% active; AID 1665, 2009;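 active = nuclear translocation activity above 50% at 5 µM, with a well cell count of 50 or more; inconclusive = wells under 50 cells across six images, flagged as toxic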;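 note: per-cell ratio of nuclear to cytoplasmic median beta-catenin stain intensity; plate controls were DMSO negative control for no effect and GSK-3 inhibitor IX positive control for full effect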
#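 Test system: HeLa cells, endogenous beta-catenin; Compound: single 5 µM dose plus 0.02–20 µM confirmation series; Times: compound exposure 24 h at 37°C; Signal: fluorescence imaging of beta-catenin antibody stain plus DAPI; Read-out: % activation, nuclear-to-cytoplasmic median beta-catenin signal ratio per cell.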
# Efa HMGR inh: inhibitors of E. faecalis class II HMGR, primary screen, biochemical, Enterococcus faecalis. 190,000 tested, 0.41% active. AID 1066, 2008. inhibition, % at 10 µM. purified E. faecalis HMGR, NADPH absorbance 340 nm kinetic. HMG-CoA reductase (Enterococcus faecalis, mvaE);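 active = inhibition above a set limit, the median over all tested compounds plus 3 SD, cut at about 9.5% in these data; inconclusive = no clear call, values can overlap the other calls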;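 note: enzyme runs in reverse so mevalonate oxidation gives rising NADPH absorbance; 0% = complete reaction with DMSO and 100% = background rate lacking mevalonate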
# MT stabilizer: microtubule stabilizers in HeLa cells, primary screen, imaging, high-content imaging; HeLa tubulin immunostaining HCS, 24 h; share of cells brighter than vehicle mean+2SD; 200,000 tested, 0.83% active; % tubulin-high responders, % at 10 µM;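 active = plate Z-score above 3 for both tubulin-high and condensed-nucleus cell shares, with cell loss under 80%, at 10 µM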;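 note: anti alpha tubulin signal scored within the nucleus-defined area of each cell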
# The depositor's hits bear a star; ? = inconclusive; . = no result given. Sampled rows, rich in hits. Any-hit rate of the full collection: about 2.4%.
SMILES,TbHK1 inh,EP2 mod,PGE2 EP2 inh,bCat nuc transl,Efa HMGR inh,MT stabilizer
COC(=O)c1cccc(NS(=O)(=O)c2ccc(OC)c(OC)c2)c1C,2,-5,6,-15,-3,1
Cc1cccc(C)c1OCC(=O)N/N=C/c1ccc2c(c1)OCO2,-11,-27,14,82*,0,32*
O=C1OC2(c3ccc(O)cc3Oc3cc(O)ccc32)c2c1c(-c1ccccc1)c(-c1ccccc1)c(-c1ccccc1)c2-c1ccccc1,.,5,45*,.,.,.
Cn1cc(CN2CCC(C(O)c3cccs3)CC2)c(-c2cccc(Cl)c2)n1 (stereo not given),-1,-33,15,0,-5,2
CSc1cc(-c2ccccc2)n(Cc2c(Cl)cccc2Cl)c(=O)c1C#N,-34,44,10,.,-9,40*
COc1ccccc1CNC(=O)c1ccc(OCc2c(C)noc2C)c(OC)c1,-4,-42,14,-2,1,1
CC1=CN2C(=N)/C(=C/c3ccc([N+](=O)[O-])o3)C(=O)N=C2S1,-3,-10,104*,-2,-1,6
COc1ccc(C2(NC(=O)Cc3nc4nc(C)cc(C)n4n3)CCCCC2)cc1,.,-34,2,.,.,.
Cc1cc([N+](=O)[O-])c(C(C)(C)C)cc1N,0,10,9,3,-1,3
C=CCNC(=O)CN1CCC(NC(=O)c2ccc(OC)c(OC)c2)CC1,.,-18,7,.,.,.
O=C(O)C(O)Cc1c[nH]c2ccccc12 (stereo not given),0,0,18,0,-8,2
CCOC(=O)CSc1nc2ccccc2c(=O)n1CC1CCCC1,9,62*,8,-2,-7,5
CCOC(=O)Cn1nnnc1C(C(C)C)N(Cc1cc2cc(C)c(C)cc2[nH]c1=O)C1CCCCC1 (stereo not given),.,22,17,.,.,.
COc1ccc(/C=C/C(=O)NC(=S)Nc2ccc(S(=O)(=O)Nc3cc(C)on3)cc2)cc1,.,-134,45*,.,.,.
O=C(/C=C/c1ccco1)Nc1nnc(-c2ccco2)s1,-1,-14,12,12,1,8.2*
Cc1cc(C)n2nc(C(=O)NCCc3c(C)noc3C)cc2n1,.,-5,7,.,.,.
COC(=O)c1cccc(S(=O)(=O)N(Cc2cccs2)Cc2cc3cc(OC)ccc3[nH]c2=O)c1,.,-88,46*,.,.,.
COCCn1nnnc1C(c1ccc(O)cc1)N1CCN(c2nc3ccccc3s2)CC1 (stereo not given),.,-4,12,.,.,.
CCOC(=O)c1[nH]c(C)c(C(=O)c2cc(F)ccc2F)c1C,-2,54,.,55*,0,13
O=C1CC(c2ccccc2F)c2cc3c(cc2N1)CCC3 (stereo not given),2,26,.,131*,4,44*
Cc1onc(-c2c(F)cccc2Cl)c1C(=O)ONC(=O)c1ccccc1,6,-14,7,0,.,.
CCOC(=O)c1c(C)c(C(=O)Nc2ccc3c(c2)OCCO3)c(C)n1CC,5,-16,3,0,-1,31*
O=S1(=O)CC=C(CSC(=S)NC2CCS(=O)(=O)C2)C1 (stereo not given),-6,0,5,0,15*,3
O=C(CN1C(=O)NC2(CCCCC2)C1=O)Nc1cccc(S(=O)(=O)N2CCOCC2)c1,4,-11,16,1,.,.
O=C(c1cccs1)N1N=C(c2ccccc2)CC1c1ccccc1 (stereo not given),-9,63*,6,-1,-14,4
SMILES,TbHK1 inh,EP2 mod,PGE2 EP2 inh,bCat nuc transl,Efa HMGR inh,MT stabilizer
N#CC1=C(N)NC(SCc2ccc(F)cc2)=C(C#N)C12CCCCC2,-2,-59,21,.,-5,47*
NC(=O)CNc1nc(C2CC2)nc2c1nnn2Cc1ccccc1Cl,.,29,16,.,.,.
CN(C)Cc1cc(C(C)(C)C)ccc1-c1ccc(C(C)(C)C)cc1CN(C)C,.,7,50*,.,.,.
COc1ccc(N2CCN(C(CNC(C)=O)c3ccco3)CC2)cc1 (stereo not given),-4,-4,5,2,-10,2
O=C(CSc1nnnn1-c1ccc2c(c1)OCO2)NCc1ccccc1,5,-14,9,.,0,42*
Cc1onc(-c2c(F)cccc2Cl)c1C(=O)Nc1sc2c(c1C(N)=O)CCC2,7,50,7,.,-1,31*
Cc1nnc2n(Cc3ccccc3)c(=O)c3c4c(sc3n12)COC(C(C)C)C4 (stereo not given),-12,64*,13,-1,1,5
OC(c1cc(C(F)(F)F)nc2c(C(F)(F)F)cccc12)C1CCCCN1 (stereo not given),.,-22,16,.,.,.
Cc1cccnc1NC(=O)Cn1nc([N+](=O)[O-])cc1C,2,13,11,-2,14*,2
COc1cc(NC(=O)c2cc(-c3ccc(C)cc3)on2)cc(OC)c1OC,.,-32,9,.,.,.
CN1Cc2cccc(C(=O)N3C[C@H](C(=O)O)[C@@H](c4ccc(F)cc4)C3)c2C1=O,.,-6,.,.,.,.
O=C(CSc1nnnn1C1CCCCC1)c1ccc(F)cc1,.,-25,5,.,.,.
Cc1ccccc1NC1=NC(=S)N(c2ccccc2)C12CCCCC2,2,62*,9,.,1,3
Cc1ccc(S(=O)(=O)N2c3ccccc3OCC2c2ccccc2)cc1 (stereo not given),5,46,5,-2,-5,15
O=C1c2ccccc2[C@@H]([C@H]2c3ccccc3C(=O)c3cc(Br)ccc32)c2ccc(Br)cc21,.,4,54*,.,.,.
COc1ccc(N/N=C(\C=N\O)C(=O)c2ccc(OC)cc2)cc1,-7,21,5,.,-3,38*
C[n+]1cc2c3c(ccc2c2ccc4cc5c(cc4c21)OCO5)OCO3,.,-38,118*,.,.,.
O=C1NC(c2ccc3c(c2)OCO3)Nc2ccccc21 (stereo not given),-6,26,4,-1,0,22*
Cc1cc(C)c(NC(=O)/C(=C/c2ccccc2)c2ccccc2)c(C)c1,29,62*,3,0,-5,3
Cc1nn(CC(=O)N2CCC(C(=O)c3nc4ccccc4s3)CC2)c(=O)c2ccccc12,.,-29,.,.,.,.
COc1ccc(CNC(=O)C2CC(c3ccccc3C(F)(F)F)=NO2)cc1 (stereo not given),1,-22,8,7,.,.
CC(=O)Nc1cccc(NC(=O)CSc2ncnc3sc4c(c23)CCC(C(C)(C)C)C4)c1 (stereo not given),.,0,14,.,.,.
C(=N\NC(=Nc1ccccc1)c1ccccn1)/c1ccccn1,2,7,10,0,-2,3
Cc1ccc(N2CCN(C(=O)c3ccccc3)CC2)c(C)c1,7,23,7,.,-5,5
